# PMC9719714 (International Journal of Nanomedicine, 2022)
# “And” between values parts separate entries of the source, which are not always exact repeats. Identical values can stand only once. Like-named read-outs stand apart in the source and are kept apart here.
# Assays:
# MRSA [1] = assay: Time-kill experiment; format: cell-based, Staphylococcus aureus; settings: for inhibition at 150 µg/mL: Staphylococcus aureus, MRSA, read-out: percentage of inhibition (time-kill)
# Outline: (§1)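 S. aureus suspension (1.5 × 10^5 CFU/mL) and test compound, prepared at 150 μg/mL before mixing, were added in equal volumes to flasks of MH broth. A flask without test compound served as control. Flasks were shaken at 150 rpm and 37°C for 24 h. At set intervals, 100 μL aliquots were spread on MH agar for colony counts.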
# MRSA-pvl+ [2] = assay: Time-kill experiment; format: cell-based, Staphylococcus aureus; settings: >3 h of exposure (Figure S2)
# Outline: as §1
# MSSA [3] = assay: Time-kill experiment; format: cell-based, Staphylococcus aureus
# Outline: as §1
# MRSA-pvl- [4] = assay: Time-kill experiment; format: cell-based, Staphylococcus aureus; settings: >3 h of exposure (Figure S2)
# Outline: as §1
# MSSA [5] = assay: Kirby-Bauer disk diffusion test; format: cell-based, Staphylococcus aureus; settings: 18 h
# Outline: (§2)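 Disk diffusion followed CLSI 2013. Sterile disks soaked in test compound (0–1000 µg/mL) were placed on MH agar and held 30 min at room temperature for diffusion. Plates were then incubated 18 h at 37°C and zones of inhibition read. Controls were distilled water (negative) and a 30 µg cefoxitin disk (positive). Strains were MSSA ATCC 25923 and community-acquired MRSA-pvl+ (A33) and pvl- (172817) lab isolates.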
# MRSA [6] = assay: HRTEM observation of treated bacteria; format: cell-based, Staphylococcus aureus; settings: 150 µg/mL for 12 h
# Outline: (§3)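 After the time-kill exposure, MRSA (ATCC 700699) and MSSA (ATCC 25923) cells were processed for electron microscopy. Reagents included glutaraldehyde, cacodylate buffer, osmium tetroxide and acetone, followed by resin embedding. Sections of 1 µm were cut and stained with toluidine blue, and areas were chosen by light microscopy. Sections were then mounted on 100-mesh copper grids, stained 15 min with 1% aqueous uranyl acetate, washed, and imaged at 100 kV.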
# [7] = tested on: 3T3 murine fibroblast cells; assay: In vitro cytotoxicity MTT assay; format: cell-based; settings: 50 µg/mL, 24 h
# [8] = In vitro cytotoxicity MTT assay; format: cell-based, murine; settings: mouse, 3T3 murine fibroblast cells, cell viability
# MRSA-pvl+ [9] = assay: Kirby-Bauer disk diffusion test; format: cell-based, Staphylococcus aureus; settings: 18 h
# Outline: as §2
# MSSA [10] = assay: HRTEM observation of treated bacteria; format: cell-based, Staphylococcus aureus; settings: 150 µg/mL for 12 h
# Outline: as §3
# MRSA [11] = assay: CFU counting method; format: cell-based; settings: Staphylococcus aureus, read-out: percentage of inhibition (CFU)
# Outline: (§4)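 S. aureus strains (MRSA ATCC 700699; community-acquired MRSA-pvl+ A33 and MRSA-pvl- 172817 from the lab collection) at 1.5 × 10^5 CFU/mL were combined in well plates with MH broth and test compound (0–1000 μg/mL). Plates were shaken 4 h at 37°C, then diluted 100-fold and swabbed onto MH agar. After drying at room temperature, plates were incubated 18 h at 37°C and colonies counted. Percentage inhibition was calculated relative to distilled water (negative control); cefoxitin served as positive control.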
# MRSA-pvl- [12] = assay: Kirby-Bauer disk diffusion test; format: cell-based, Staphylococcus aureus; settings: 18 h
# Outline: as §2
# zebrafish embryos = assay: Reactive oxygen species; format: in vivo
# Outline: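 Wild-type AB zebrafish embryos at 24 hpf, one per well and 10 per group, were exposed to five concentrations of test compound for 30, 60, 120 or 240 min. Controls were distilled water and 0.5 mM H2O2. Embryos were washed in PBS and spun 10,000 rpm, 5 min, 4°C. They were homogenized in cold PBS and spun 12,372 rpm, 30 min, 4°C. Supernatant was incubated with DCFH-DA (stock 10 mg/mL in DMSO) 30 min in the dark; fluorescence read at ex 485/em 530 nm, in triplicate.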
# MRSA-pvl- [13] = assay: CFU counting method; format: cell-based, Staphylococcus aureus; settings: 50 µg/mL
# Outline: as §4
# MRSA-pvl+ [14] = assay: CFU counting method; format: cell-based; settings: Staphylococcus aureus, read-out: percentage of inhibition (CFU)
# Outline: as §4
compound,measurement,setting,value
"CO[C@@]1(NC(=O)Cc2cccs2)C(=O)N2C(C(=O)O)=C(COC(N)=O)CS[C@@H]21 [CFX, cefoxitin]",inhibition (time-kill),MRSA [1]; >3 h of exposure (Figure S2),total inhibition
same,inhibition (time-kill),MRSA-pvl+ [2],total inhibition
same,inhibition (time-kill),MSSA [3]; >3 h of exposure (Figure S2),total inhibition
same,inhibition (time-kill),MRSA-pvl- [4],total inhibition
"O=C(O)c1cc(O)c(O)c(O)c1 [GA, Gallic acid]",concentration at which growth is inhibited (zone of inhibition),MSSA [5],150 µg/mL
same,morphological changes of bacterial cells (HRTEM),MRSA [6],disrupted morphology and damaged surface
same,inhibition at 150 µg/mL,MRSA [1]; 2 h,44.9%
same,inhibition at 150 µg/mL,MRSA [1],29.4%
same,cell viability,[7],22.16%
same,"viability at 24 h, 50 µg/mL",[8]; 24 h,22.2%
same,"viability at 72 h, 50 µg/mL",[8]; 72 h,4.95%
same,inhibition at 150 µg/mL,"MSSA [3]; Staphylococcus aureus, MSSA, 2 h, read-out: percentage of inhibition (time-kill)",50.7%
same,concentration at which growth is inhibited (zone of inhibition),MRSA-pvl+ [9],300 µg/mL
same,morphological changes of bacterial cells (HRTEM),MSSA [10],disrupted morphology and damaged surface
same,inhibition at 50 µg/mL,MRSA [11],98.3%
same,concentration at which growth is inhibited (zone of inhibition),MRSA-pvl- [12],300 µg/mL and 150 µg/mL
same,ROS content,"zebrafish embryos; 50 and 300 μg/mL, 60 min post-exposure",significantly elevated
same,ROS content,zebrafish embryos; 30 min of exposure,comparable ROS content to control groups
same,ROS content,zebrafish embryos; 120 min post-exposure,reverted to the normal range
same,inhibition (CFU),MRSA-pvl- [13],significant inhibition
same,inhibition at 50 µg/mL,MRSA-pvl+ [14],80.1%
